# Assay outcomes as filed in PubChem.
# GRIN3A LBD mod: NR3A (human) ligand-binding domain modulation; 340,000 compounds, 2.5% hits; NR3A LBD differential scanning fluorimetry, Tm shift; 0% = protein alone, 100% = glycine-bound protein; Tm shift relative to glycine control, % at 25 µM;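 active = melting temperature shift of at least 10% of the positive control shift, at one fixed dose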
# EBI2 block: EBI2 (human) antagonism; inhibition, % at 5 µM; EBI2 beta-arrestin recruitment, luminescence, 7a,25-OHC stimulated; 360,000 compounds, 0.81% hits; in the data active = inhibition above about 38%;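 also: enzyme fragment complementation signal reports receptor beta-arrestin coupling in cells; 0% = agonist plus DMSO wells and 100% = wells without agonist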
# Target sequence (P32249 whole entry, looked up, the tested form may be a part): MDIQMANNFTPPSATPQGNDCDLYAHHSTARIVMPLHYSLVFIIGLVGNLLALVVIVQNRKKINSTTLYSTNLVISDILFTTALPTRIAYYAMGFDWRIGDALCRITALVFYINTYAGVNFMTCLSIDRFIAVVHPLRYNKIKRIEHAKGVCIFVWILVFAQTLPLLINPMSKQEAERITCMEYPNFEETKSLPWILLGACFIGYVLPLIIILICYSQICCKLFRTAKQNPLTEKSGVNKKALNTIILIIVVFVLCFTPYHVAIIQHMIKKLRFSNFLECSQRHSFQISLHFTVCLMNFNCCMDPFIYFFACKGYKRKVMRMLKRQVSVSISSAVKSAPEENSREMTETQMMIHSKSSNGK
# SENP1 inh: inhibitors of human SENP1 SUMO protease catalytic domain. recombinant SENP1 catalytic domain, CyPet-SUMO1-YPet FRET cleavage. inhibition, % at 10 µM. 360,000 compounds, 0.21% hits;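 active = inhibition at least 30% at 10 µM, raw YFP signal under a set limit, fluorescence ratio 0.5 to 1.5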;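 also: 0% = enzyme with DMSO and 100% = no enzyme wells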
#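 Assay system – human recombinant His6-tagged SENP1 catalytic domain enzyme · Input – SENP1 enzyme, 20 pM final · Buffer or medium – Tris pH 8 buffer plus EDTA, NaCl, BME, BSA, NP40, catalase · Schedule – 50 min reaction at room temperature · Technique – FRET read of cyan and yellow fluorescence · Control set – no-enzyme wells low, DMSO-plus-enzyme wells high control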
# MPTP block: inhibitors of mitochondrial permeability transition pore. isolated mouse mitochondria, Ca2+ swelling absorbance, 30 min. inhibition, % at 10 µM. 360,000 compounds, 1.4% hits;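 active = inhibition of 50% or more, scaled per plate between neutral and stimulator controls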;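 also: 0% = DMSO wells given calcium and 100% = 1 mM EGTA wells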
# Rh123 counter: mitochondrial membrane potential, counter-screen | shares compounds with MPTP block | isolated mitochondria, Rhodamine 123 fluorescence | inhibition, % at 10 µM | 5,000 compounds, 78% hits | AID 624504; in the data active = inhibition above about 22%;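 also: 0% = DMSO vehicle and 100% = positive control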
# MPTP abs DR: MPTP inhibition, dose response swelling confirmation; shares compounds with MPTP block; isolated mitochondria swelling, absorbance; IC50, µM; 780 compounds, 58% hits; in the data active = IC50 below about 20 µM
# MPTP cs DR: MPTP inhibitor counter-screen activity, dose response; shares compounds with MPTP block; isolated mitochondria counterscreen, fluorescence read-out; IC50, µM; 780 compounds, 49% hits; AID 651564; in the data active = IC50 below about 80 µM
# * marks the source's active call; other numbers are inactive results; i = inactive; . = no result shown. Rows were chosen to be rich in hits. Some 4.4% of all compounds tested hit in one or more screens of this group.
SMILES,GRIN3A LBD mod,EBI2 block,SENP1 inh,MPTP block,Rh123 counter,others
CCOc1ccc(CNC(=O)CCC(=O)n2ncc3ccc(Cl)cc32)cc1,-1,0,0,-1,.,
COc1cc(OC)cc(C(=O)NCC(=O)OCC(=O)c2ccc3c(c2)-c2ccccc2C3)c1,-1,1,1,3,.,
COc1cc(NC(=O)COc2cc(O)c3c(c2)OC(C)(C)CC3=O)cc(OC)c1OC,0,-11,3,99*,98*,
CC(=O)n1cc([C@H]2C=C(C(=O)N3CCN(Cc4ccc5c(c4)OCO5)CC3)O[C@@H](OCc3ccc(CO)cc3)C2)c2ccccc21,1,42,0,-4,.,
O=C(CSc1nc(-c2ccccc2)nn1C(=O)c1ccccc1)Nc1cccc([N+](=O)[O-])c1,13*,4,3,50*,47*,
O=S(=O)(NCCS(=O)(=O)N1CCN(c2ccccc2)CC1)c1ccccc1,-1,-1,0,0,.,
O=[N+]([O-])c1ccc2[nH]c3c(c2c1)CCCC3,-3,-5,1,72*,71*,
O=C(c1cc2c(s1)-c1ccccc1OC2)N1CCc2ccccc2C1,3,5,-7,0,.,
COc1ccc2sc(N(CCCN(C)C)C(=O)c3ccc(C(=O)c4ccccc4)cc3)nc2c1,2,-1,1,80*,-9,MPTP abs DR=14*;MPTP cs DR=64*
CC(CN(C)C)CN1c2ccccc2Sc2ccccc21 (centres undefined),1,1,0,77*,-11,MPTP abs DR=7.1*;MPTP cs DR=>80
COc1ccc(NS(=O)(=O)c2cc(NC(=O)c3ccc(F)cc3)ccc2OC)cc1,-6,-11,0,2,.,
O=C(N/N=C/c1cc(Br)cc(Cl)c1O)c1ccc2c(c1)OCO2,11*,20,-41,55*,66*,
Fc1ccccc1CN1CCCN(C(=S)Nc2cccc(Cl)c2)C1,0,-4,0,92*,76*,
CCOC(=O)c1sc(NC(=O)CCN2CCN(C)CC2)c(C(=O)OCC)c1C,-1,-1,1,69*,-6,MPTP abs DR=13*;MPTP cs DR=>80
Cc1ccc(S(=O)(=O)/N=C(\N)c2ccc(Cl)cc2)cc1,0,3,2,-1,.,
COCCNC(=O)C(OC(=O)c1ccco1)c1ccc(OC)cc1 (centres undefined),-1,-10,0,-1,.,
O=S(=O)(Nc1nc2ccccc2s1)c1cc(F)ccc1F,-10,-2,-1,2,.,
COc1ccc(N=Cc2cc(Cc3ccccc3Cl)cc([N+](=O)[O-])c2O)cc1OC,-2,-10,10,62*,-5,
Cc1onc(-c2c(Cl)cccc2Cl)c1C(=O)Nc1ccc2c(c1)OCCO2,0,9,0,-1,.,
CCOc1ccc(NC(=S)NNc2ccnc3cc(Cl)ccc23)cc1,4,17,-3,81*,63*,
CC(C)N(CCC(=O)c1ccc2ccccc2c1)Cc1ccccc1,1,10,-1,99*,-3,
CCOc1cc(N2CCOCC2)c(OCC)cc1NC(=O)COC(=O)c1ccc(OC)c([N+](=O)[O-])c1,2,4,1,0,.,
CSC1=NC(C(Cl)(Cl)Cl)N=C(c2ccccc2)N1 (centres undefined),-1,2,3,0,.,
CCCCCc1c2c(cc(O)c1C(=O)O)OC(=O)c1c(cc(OC)cc1C(=O)CCCC)O2,-3,7,-4,90*,28*,
CCOc1ccc(NC(=S)NNC(=S)Nc2cccc(C(F)(F)F)c2)cc1,20*,16,3,80*,57*,
CCN(CC)CCNC(CC(=O)Nc1ccc(Cl)cc1Cl)C(=O)O (centres undefined),2,-10,0,-3,.,
Cc1ccc2[nH]c(=O)c(CN(CCCN3CCOCC3)C(=O)Nc3ccc(Cl)cc3)cc2c1,-4,4,1,6,.,
CCN1C(=O)S/C(=C/c2ccc(Sc3nc4ccccc4[nH]3)o2)C1=O,-4,-2,-37,80*,76*,
O=C(Oc1ccc2ccc(=O)oc2c1)c1ccco1,1,-3,-50,-2,.,
CC(C)[C@H](NC(=O)OC(C)(C)C)C(=O)N/N=C/c1ccc2nccnc2c1,-3,-1,3,6,.,
